Each block holds one molecule with its values, some of them ahead of it.
Columns and labels:
MDA-MB-231 cells [1] = type: cell-based, human
[2] = test system: Akt phosphorylation at S473 in HeLa cells; assay: EGF-stimulated Akt activation; type: cell-based, human; settings: EGF 50 nM, 5 min
Method in brief: (§1)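 Cells were preincubated with a range of test compound concentrations, then stimulated with EGF for 5 min (1.6 nM for MDA-MB-231, 50 nM for HeLa). Cells were then lysed and Akt activation was read by immunoblotting.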

[3] = test system: Akt phosphorylation at S473 in MDA-MB-231 cells; assay: EGF-stimulated Akt activation; type: cell-based, human
Method in brief: as §1

BT-549 cells = assay: Tumor cell migration, BT-549; type: cell-based, human; settings: 1-100 μM
Method in brief: (§2)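 Chemotactic migration toward FBS was measured in a modified Boyden chamber across a range of test compound concentrations. IC50 was derived from the concentration–response data. Results are mean ± SEM (N ≥ 3).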

[4] = test system: GIV-depleted (shGIV) HeLa cells; assay: Tumor cell migration, GIV-depleted HeLa; type: cell-based, human
Method in brief: (§3)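 GIV-depleted (shGIV) and matched control (shControl) cells were run side by side in a modified Boyden-chamber assay of chemotactic migration toward FBS with test compound. Results are mean ± SEM (N ≥ 3).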

MDA-MB-231 cells [5] = assay: Growth of pretreated MDA-MB-231 cells on plastic dishes; type: cell-based, human; settings: cells treated overnight with 100 μM
MDA-MB-231 cells [6] = assay: Cell viability assay; type: cell-based, human; settings: up to 100 μM, 24 h
Method in brief: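 Cell viability was measured after 24 h incubation with test compound at indicated concentrations. IC50 was derived from the concentration-response data. Mean ± SEM, N ≥ 3.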

[7] = Hydrolytic processing of IGGi-11me by cytosolic fraction of MDA-MB-231 cells; type: in vitro ADME, human; settings: 2 hours, 37 °C
Stability in plasma = type: in vitro ADME; settings: preliminary results
MDA-MB-231 cells [8] = assay: Matrigel cultures, MDA-MB-231; type: cell-based, human; settings: 100 μM for 2 days, culture 7 days
GIV binding to Gαi3 = GIV binding to Gαi3 (Rattus norvegicus, UniProt P08753); assay: Fluorescence polarization
Chain of GIV binding to Gαi3 (P08753 whole entry): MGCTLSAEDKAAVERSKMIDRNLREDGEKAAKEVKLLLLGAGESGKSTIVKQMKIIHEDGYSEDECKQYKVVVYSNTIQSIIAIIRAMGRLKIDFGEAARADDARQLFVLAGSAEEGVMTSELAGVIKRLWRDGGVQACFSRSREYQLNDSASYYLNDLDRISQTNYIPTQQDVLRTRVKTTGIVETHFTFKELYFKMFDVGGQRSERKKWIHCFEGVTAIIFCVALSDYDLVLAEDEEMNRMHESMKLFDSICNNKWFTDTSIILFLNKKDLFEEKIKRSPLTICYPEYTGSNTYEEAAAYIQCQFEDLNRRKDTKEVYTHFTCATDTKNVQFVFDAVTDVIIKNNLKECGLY

[9] = test system: GIV-depleted (shGIV) MDA-MB-231 cells; assay: Tumor cell migration, GIV-depleted MDA-MB-231; type: cell-based, human; settings: 100 μM
Method in brief: as §3

MCF-10A cells [10] = assay: Matrigel cultures, MCF-10A; type: cell-based, human; settings: 100 μM
[11] = test system: endogenous β-adrenergic receptors (cAMP via Gαs); assay: Luminescence-based cAMP; type: cell-based, human; settings: 100 μM; isoproterenol 100 nM; HEK293T
Method in brief: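 HEK293T cells expressing the Glosensor luminescent cAMP sensor plus α2A-AR or GABA_BR were pretreated with test compound (100 μM) or DMSO. They were then stimulated with isoproterenol (100 nM), with or without prestimulation by brimonidine (1 μM) or GABA (100 μM). Luminescence was recorded. Mean ± SEM, N ≥ 3; ANOVA.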

[12] = test system: Akt activation in GIV-depleted cells (shGIV); assay: EGF-stimulated Akt activation in GIV-depleted cells; type: cell-based, human; settings: 100 μM
Method in brief: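 GIV-depleted (shGIV) and control (shControl) cells were handled the same way: preincubation with test compound, EGF stimulation for 5 min, lysis, then immunoblotting for Akt activation.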

MDA-MB-231 cells (CXCR4) = assay: SDF-1α mediated cell migration, MDA-MB-231; type: cell-based, human; settings: SDF-1α as chemoattractant; up to 100 μM
[13] = test system: Akt activation upon stimulation of the GPCR CXCR4 in MDA-MB-231 cells; assay: SDF-1α-stimulated Akt activation; type: cell-based, human; settings: SDF-1α 100 ng/mL, 10 min; IGGi-11me 100 μM; PTX 100 ng/mL
MCF-10A cells [14] = assay: Cell viability assay, MCF-10A; type: cell-based, human; settings: 100 μM, 24 h
Method in brief: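 Single-concentration viability screen at 100 μM in MCF-10A cells, run alongside MDA-MB-231 and MCF-7. Values are the mean of N = 3.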

Hs578T cells = assay: Tumor cell migration, Hs578T; type: cell-based, human; settings: 1-100 μM
Method in brief: as §2

GIV–Gαi3 binding = GIV–Gαi3 binding (Rattus norvegicus, UniProt P08753); settings: cell-free systems; cited from earlier work
Chain of GIV–Gαi3 binding (P08753 whole entry): as above

stability in plasma (Stability in plasma): rapidly degraded in plasma
potency as inhibitor of GIV–Gαi3 binding relative to IGGi-11, FP (GIV binding to Gαi3): lower potency compared to IGGi-11
cAMP response to isoproterenol in the absence of Gi-mediated regulation [11]: had no effect
SMILES: COC(=O)CCCN(C)S(=O)(=O)c1ccc2c(c1)Cc1cc(S(=O)(=O)N(C)CCCC(=O)OC)ccc1-2 [IGGi-11me]
inhibition of MDA-MB-231 cell migration, dose dependence (MDA-MB-231 cells [1]; FBS as chemoattractant, 1-100 μM, preincubation): efficiently reduced their ability to migrate
potency on migration of MDA-MB-231 relative to MCF-7 (MDA-MB-231 cells [1]; GIV^High vs GIV^Low): approximately four times more potent
EGF-stimulated phosphorylation of Akt at S473, HeLa [2]: reduced, in a dose-dependent manner, the phosphorylation of Akt at S473
EGF-stimulated phosphorylation of Akt at S473, MDA-MB-231 ([3]; EGF 1.6 nM, 5 min, PTX 100 ng/mL): reduced, in a dose-dependent manner, the phosphorylation of Akt at S473
total amount of GIV or Gαi ([3]; immunoblot): did not change the total amount of GIV or Gαi
inhibition of BT-549 cell migration (BT-549 cells): potency similar to that seen for MDA-MB-231 cells
cell migration of GIV-depleted HeLa cells [4]: inhibition of tumor cell migration is lost upon depletion of GIV
growth of pretreated MDA-MB-231 cells on plastic dishes (MDA-MB-231 cells [5]): had no effect
viability of MDA-MB-231 cells (MDA-MB-231 cells [6]): did not affect the viability
conversion to IGGi-11 by cellular esterases [7]: converted to IGGi-11 by esterases present in the cytosol of MDA-MB-231 cells
growth of MDA-MB-231 cells in Matrigel cultures (MDA-MB-231 cells [8]): overall reduction of cell growth
cell migration of GIV-depleted MDA-MB-231 cells [9]: had no effect on MDA-MB-231 cell migration upon GIV depletion
growth of MCF-10A cells in Matrigel cultures (MCF-10A cells [10]): did not affect the growth of nontransformed MCF-10A breast cells in Matrigel cultures
EGF-stimulated Akt activation in GIV-depleted cells [12]: failed to further reduce Akt activation in GIV-depleted cells
MDA-MB-231 cell migration toward SDF-1α (MDA-MB-231 cells (CXCR4)): did not affect MDA-MB-231 cell migration
SDF-1α-stimulated Akt activation, MDA-MB-231 [13]: does not block Akt activation
viability of MCF-10A cells (MCF-10A cells [14]): did not affect the viability
inhibition of Hs578T cell migration (Hs578T cells): potency similar to that seen for MDA-MB-231 cells

SMILES: O=C(Nc1cccc(C(=O)Nc2ccc(S(=O)(=O)O)c3cc(S(=O)(=O)O)cc(S(=O)(=O)O)c23)c1)Nc1cccc(C(=O)Nc2ccc(S(=O)(=O)O)c3cc(S(=O)(=O)O)cc(S(=O)(=O)O)c23)c1 [NF023]
disruption of the GIV–Gαi interaction (GIV–Gαi3 binding): disrupts the GIV–Gαi interaction
